Data taken from ChEMBL document CHEMBL3044706, “Lignans and neolignans from Brassica fruticulosa: effects on seed germination and plant growth” (2003).
Active and inactive are the calls of the source. No cut-off for these calls is given here.

Key:
Lactuca sativa [1] = assay: Inhibition of seed germination in Lactuca sativa (lettuce) at 10^-4 to 10^-9 M after 5 days relative to control; type: functional
How it was run: (§1)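 Lettuce seeds, 25 per 50 mm Petri dish on one Whatman No. 1 filter paper, with 2.5 mL test solution in 10 mM MES pH 6 (10^-4 M, diluted to 10^-9 M). Dishes were Parafilm-sealed and kept at 25 °C in the dark. Germination was scored daily for 5 days, then root/shoot lengths were measured on plants frozen at -20 °C. Four replicates, expressed as % difference from parallel control, with Student's t-test.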

Lactuca sativa [2] = assay: Stimulation of shoot elongation in Lactuca sativa (lettuce) at 10^-4 to 10^-9 M after 5 days relative to control; type: functional, organism-based; how it was run: as §1
Lactuca sativa [3] = assay: Effect on root elongation in Lactuca sativa (lettuce) at 10^-4 to 10^-9 M after 5 days relative to control; type: functional, organism-based; how it was run: as §1
Solanum lycopersicum [4] = assay: Inhibition of shoot elongation in Solanum lycopersicum (tomato) at 10^-4 to 10^-9 M after 5 days relative to control; type: functional, organism-based
How it was run: (§2)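 Seeds (cress 3 days, tomato 5 days, onion 7 days), 25 per 90 mm Petri dish on one Whatman No. 1 filter paper, with 5 mL test solution in 10 mM MES pH 6 (10^-4 M, diluted to 10^-9 M). Dishes were sealed and kept at 25 °C in the dark. Germination was scored daily, then root/shoot lengths were taken after freezing at -20 °C. Four replicates, expressed as % difference from control, with t-test.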

Allium cepa [5] = assay: Inhibition of shoot elongation in Allium cepa (onion) at 10^-4 to 10^-9 M after 7 days relative to control; type: functional, organism-based; how it was run: as §2
Solanum lycopersicum [6] = assay: Effect on root elongation in Solanum lycopersicum (tomato) at 10^-4 to 10^-9 M after 5 days relative to control; type: functional, organism-based; how it was run: as §2
Allium cepa [7] = assay: Stimulation of shoot elongation in Allium cepa (onion) at 10^-4 to 10^-9 M after 7 days relative to control; type: functional, organism-based; how it was run: as §2
Solanum lycopersicum [8] = assay: Stimulation of shoot elongation in Solanum lycopersicum (tomato) at 10^-4 to 10^-9 M after 5 days relative to control; type: functional, organism-based; how it was run: as §2
Lactuca sativa [9] = assay: Inhibition of shoot elongation in Lactuca sativa (lettuce) at 10^-4 to 10^-9 M after 5 days relative to control; type: functional, organism-based; how it was run: as §1
Solanum lycopersicum [10] = assay: Effect on seed germination in Solanum lycopersicum (tomato) at 10^-4 to 10^-9 M after 5 days relative to control; type: functional, organism-based; how it was run: as §2
Allium cepa [11] = assay: Effect on seed germination in Allium cepa (onion) at 10^-4 to 10^-9 M after 7 days relative to control; type: functional, organism-based; how it was run: as §2
Allium cepa [12] = assay: Stimulation of root elongation in Allium cepa (onion) at 10^-4 to 10^-9 M after 7 days relative to control; type: functional, organism-based; how it was run: as §2
Lepidium sativum [13] = assay: Effect on seed germination in Lepidium sativum at 10^-4 to 10^-9 M after 3 days relative to control; type: functional, organism-based; how it was run: as §2
Lepidium sativum [14] = assay: Inhibition of shoot elongation in Lepidium sativum at 10^-4 to 10^-9 M after 3 days relative to control; type: functional; how it was run: as §2
Lepidium sativum [15] = assay: Effect on root elongation in Lepidium sativum at 10^-4 to 10^-9 M after 3 days relative to control; type: functional, organism-based; how it was run: as §2
Lactuca sativa [16] = assay: Inhibition of seed germination in Lactuca sativa (lettuce) at 10^-9 M after 5 days relative to control; type: functional; settings: 120 h; how it was run: as §1

O=C(O)CNCP(=O)(O)O
inhibition (Lactuca sativa [1]): Active
Activity (Lactuca sativa [2]): Active
Activity (Lactuca sativa [3]): inactive

COc1cc([C@@H]2OC[C@H]3[C@@H]2CO[C@H]3c2ccc(O)c(OC)c2)ccc1O
inhibition (Solanum lycopersicum [4]): Active
inhibition (Allium cepa [5]): Active
Activity (Solanum lycopersicum [6]): inactive
Activity (Allium cepa [7]): Active
Activity (Solanum lycopersicum [8]): Active
inhibition (Lactuca sativa [9]): Active
Activity (Solanum lycopersicum [10]): inactive
Activity (Allium cepa [11]): inactive
Activity (Allium cepa [12]): Active
Activity (Lactuca sativa [2]): Active
Activity (Lactuca sativa [3]): inactive

COc1cc([C@H](O)[C@H](CO)Oc2c(OC)cc([C@@H]3OC[C@@H]4[C@H]3CO[C@H]4c3cc(OC)c(O[C@@H](CO)[C@@H](O)c4ccc(O)c(OC)c4)c(OC)c3)cc2OC)ccc1O
inhibition (Solanum lycopersicum [4]): Active
inhibition (Allium cepa [5]): Active
Activity (Solanum lycopersicum [6]): inactive
Activity (Allium cepa [7]): Active
Activity (Solanum lycopersicum [8]): Active
inhibition (Lactuca sativa [9]): Active
Activity (Solanum lycopersicum [10]): inactive
Activity (Allium cepa [11]): inactive
inhibition (Lactuca sativa [1]): Active
Activity (Allium cepa [12]): Active
Activity (Lactuca sativa [2]): Active
Activity (Lactuca sativa [3]): inactive

COc1cc([C@@H]2Oc3c(OC)cc(/C=C/CO)cc3[C@H]2CO)ccc1O [DEHYDROCONIFERYL ALCOHOL]
inhibition (Solanum lycopersicum [4]): Active
inhibition (Allium cepa [5]): Active
Activity (Solanum lycopersicum [6]): inactive
Activity (Allium cepa [7]): Active
Activity (Lepidium sativum [13]): inactive
Activity (Solanum lycopersicum [8]): Active
inhibition (INH) (Lepidium sativum [14]): 30%
inhibition (Lactuca sativa [9]): Active
Activity (Solanum lycopersicum [10]): inactive
Activity (Allium cepa [11]): inactive
Activity (Lepidium sativum [15]): inactive
inhibition (INH) (Lactuca sativa [1]): 70%
Activity (Allium cepa [12]): Active
Activity (Lactuca sativa [2]): Active
Activity (Lactuca sativa [3]): inactive

COc1cc([C@@H]2c3cc(O)c(OC)cc3C[C@H](CO)[C@H]2CO)ccc1O [(-)-ISOLARICIRESINOL]
inhibition (Solanum lycopersicum [4]): Active
inhibition (Allium cepa [5]): Active
Activity (Solanum lycopersicum [6]): inactive
Activity (Allium cepa [7]): Active
Activity (Lepidium sativum [13]): inactive
Activity (Solanum lycopersicum [8]): Active
inhibition (INH) (Lepidium sativum [14]): 30%
inhibition (Lactuca sativa [9]): Active
Activity (Solanum lycopersicum [10]): inactive
Activity (Allium cepa [11]): inactive
Activity (Lepidium sativum [15]): inactive
inhibition (Lactuca sativa [1]): Active
inhibition at 0.001 µM (Lactuca sativa [16]): 50%
Activity (Allium cepa [12]): inactive
Activity (Lactuca sativa [2]): Active
Activity (Lactuca sativa [3]): inactive

COc1cc(C[C@@H](CO)[C@H](CO)Cc2ccc(O)c(OC)c2)ccc1O [(+)-SECOISOLARICIRESINOL]
inhibition (Solanum lycopersicum [4]): Active
inhibition (Allium cepa [5]): Active
Activity (Solanum lycopersicum [6]): inactive
Activity (Allium cepa [7]): Active
Activity (Solanum lycopersicum [8]): Active
inhibition (Lactuca sativa [9]): Active
Activity (Solanum lycopersicum [10]): inactive
Activity (Allium cepa [11]): inactive
inhibition (Lactuca sativa [1]): Active
inhibition at 0.001 µM (Lactuca sativa [16]): 50%
Activity (Allium cepa [12]): Active
Activity (Lactuca sativa [2]): Active
Activity (Lactuca sativa [3]): inactive

COc1cc([C@@H](O)[C@H]2CO[C@H](c3ccc(O)c(OC)c3)[C@H]2CO)ccc1O
inhibition (Solanum lycopersicum [4]): Active
inhibition (Allium cepa [5]): Active
Activity (Solanum lycopersicum [6]): inactive
Activity (Allium cepa [7]): Active
Activity (Solanum lycopersicum [8]): Active
inhibition (Lactuca sativa [9]): Active
Activity (Solanum lycopersicum [10]): inactive
Activity (Allium cepa [11]): inactive
Activity (Allium cepa [12]): Active
Activity (Lactuca sativa [2]): Active
Activity (Lactuca sativa [3]): inactive

COc1cc([C@H](O)[C@@H](CO)Oc2ccc(/C=C/CO)cc2OC)ccc1O (racemic)
inhibition (Solanum lycopersicum [4]): Active
inhibition (Allium cepa [5]): Active
Activity (Solanum lycopersicum [6]): inactive
Activity (Allium cepa [7]): Active
Activity (Solanum lycopersicum [8]): Active
inhibition (Lactuca sativa [9]): Active
Activity (Solanum lycopersicum [10]): inactive
Activity (Allium cepa [11]): inactive
inhibition (Lactuca sativa [1]): Active
Activity (Allium cepa [12]): Active
Activity (Lactuca sativa [2]): Active
Activity (Lactuca sativa [3]): inactive

COc1cc(C[C@H]2CO[C@H](c3ccc(O)c(OC)c3)[C@H]2CO)ccc1O (racemic) [LARICIRESINOL]
inhibition (Solanum lycopersicum [4]): Active
inhibition (Allium cepa [5]): Active
Activity (Solanum lycopersicum [6]): inactive
Activity (Allium cepa [7]): Active
Activity (Lepidium sativum [13]): inactive
Activity (Solanum lycopersicum [8]): Active
inhibition (INH) (Lepidium sativum [14]): 30%
inhibition (Lactuca sativa [9]): Active
Activity (Solanum lycopersicum [10]): inactive
Activity (Allium cepa [11]): inactive
Activity (Lepidium sativum [15]): inactive
inhibition (Lactuca sativa [1]): Active
inhibition at 0.001 µM (Lactuca sativa [16]): 75%
Activity (Allium cepa [12]): Active
Activity (Lactuca sativa [2]): Active
Activity (Lactuca sativa [3]): inactive

COc1cc([C@@H](O)[C@@H](CO)Oc2c(OC)cc(/C=C/CO)cc2OC)ccc1O
inhibition (Solanum lycopersicum [4]): Active
inhibition (Allium cepa [5]): Active
Activity (Solanum lycopersicum [6]): inactive
Activity (Allium cepa [7]): Active
Activity (Solanum lycopersicum [8]): Active
inhibition (Lactuca sativa [9]): Active
Activity (Solanum lycopersicum [10]): inactive
Activity (Allium cepa [11]): inactive
Activity (Allium cepa [12]): Active
Activity (Lactuca sativa [2]): Active
Activity (Lactuca sativa [3]): inactive

COc1cc(/C=C/C(=O)O)ccc1Oc1ccc(/C=C/C(=O)O)cc1OC
inhibition (Solanum lycopersicum [4]): Active
inhibition (Allium cepa [5]): Active
Activity (Solanum lycopersicum [6]): inactive
Activity (Allium cepa [7]): Active
Activity (Solanum lycopersicum [8]): Active
inhibition (Lactuca sativa [9]): Active
Activity (Solanum lycopersicum [10]): inactive
Activity (Allium cepa [11]): inactive
Activity (Allium cepa [12]): Active
Activity (Lactuca sativa [2]): Active
Activity (Lactuca sativa [3]): inactive

CCC(CC)Nc1c([N+](=O)[O-])cc(C)c(C)c1[N+](=O)[O-]
inhibition (Lactuca sativa [1]): Active
Activity (Lactuca sativa [2]): Active
Activity (Lactuca sativa [3]): inactive

COc1cc([C@H](O)[C@@H](CO)Oc2c(OC)cc([C@@H]3Oc4c(OC)cc(/C=C/CO)cc4[C@H]3CO)cc2OC)ccc1O
inhibition (Solanum lycopersicum [4]): Active
inhibition (Allium cepa [5]): Active
Activity (Solanum lycopersicum [6]): inactive
Activity (Allium cepa [7]): Active
Activity (Solanum lycopersicum [8]): Active
inhibition (Lactuca sativa [9]): Active
Activity (Solanum lycopersicum [10]): inactive
Activity (Allium cepa [11]): inactive
inhibition (Lactuca sativa [1]): Active
Activity (Allium cepa [12]): Active
Activity (Lactuca sativa [2]): Active
Activity (Lactuca sativa [3]): inactive

COc1cc(C[C@H]2CO[C@H](c3ccc(O[C@@H](CO)[C@@H](O)c4ccc(O)c(OC)c4)c(OC)c3)[C@H]2CO)ccc1O
inhibition (Solanum lycopersicum [4]): Active
inhibition (Allium cepa [5]): Active
Activity (Solanum lycopersicum [6]): inactive
Activity (Allium cepa [7]): Active
Activity (Solanum lycopersicum [8]): Active
inhibition (Lactuca sativa [9]): Active
Activity (Solanum lycopersicum [10]): inactive
Activity (Allium cepa [11]): inactive
inhibition (Lactuca sativa [1]): Active
Activity (Allium cepa [12]): Active
Activity (Lactuca sativa [2]): Active
Activity (Lactuca sativa [3]): inactive
